Measurements as given in ChEMBL document CHEMBL3046679, “Design, synthesis, and biological activities of arylmethylamine substituted chlorotriazine and methylthiotriazine compounds” (J Agric Food Chem, 2011).
The source made the active and inactive calls. The calls are words filed in the database; no cut-off is given here.

Key:
Amaranthus retroflexus [1] = assay: Herbicidal activity against Amaranthus retroflexus assessed as growth inhibition at 1 kg/ha postemergence treatment by glasshouse test; format: functional; details: post-emergence, read-out: GI
Procedure, shortened: (§1)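 Glasshouse screen with pre- or postemergence application at 1.0 kg/ha. Result given as percent inhibition of plant growth; norflurazon and glyphosate used as controls.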

Echinochloa crus-galli [2] = assay: Herbicidal activity against Echinochloa crus-galli (barnyard grass) at 1.5 kg/ha preemergence treatment measured after 10 days by glasshouse test; format: functional; details: pre-emergence, 240 h
Procedure, shortened: (§2)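 Glasshouse pre/postemergence test, each treatment in triplicate. Above-ground fresh weight measured 10 days after treatment. Result expressed as percent inhibition versus control, from 0 (no control) to 100 (complete control); glyphosate used as positive control.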

Stellaria media [3] = assay: Herbicidal activity against Stellaria media assessed as growth inhibition at 1 kg/ha preemergence treatment by glasshouse test; format: functional; details: pre-emergence, read-out: GI; procedure, shortened: as §1
Arabidopsis thaliana = assay: Herbicidal activity against Arabidopsis thaliana assessed as growth inhibition at 10 ppm by 96-well plate test; format: functional; details: read-out: GI
Procedure, shortened: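 96-well plate herbicide screen: Arabidopsis thaliana at 10 ppm and Poa annua at 32 ppm, two replicates. Plates incubated seven days in a controlled-environment cabinet. Each replicate scored 0 (no visible effect) or 99 (herbicidal effect); values are the mean of the two. Atrazine used as reference.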

Puccinia triticina [4] = assay: Fungicidal activity against Puccinia triticina assessed as inhibition of disease development in compound treated leaf pieces at 200 ppm relative to untreated control (wheat-curative); format: functional
Procedure, shortened: (§3)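 Curative wheat leaf-piece test against Puccinia triticina. Leaf pieces inoculated with spores first, then treated with formulated compound at 200, 60 or 20 ppm. Disease scored 3–9 days after inoculation as percent inhibition versus untreated controls. Values are the mean across replicates.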

[5] = tested on: Blumeria graminis f. sp. tritici; assay: Fungicidal activity against Blumeria graminis f. sp. tritici assessed as inhibition of disease development in compound treated leaf pieces at 60 ppm relative to untreated control (wheat-preventative); format: functional
Puccinia triticina [6] = assay: Fungicidal activity against Puccinia triticina assessed as inhibition of disease development in compound treated leaf pieces at 20 ppm relative to untreated control (wheat-preventative); format: functional
Procedure, shortened: (§4)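 Preventative leaf-piece test on host tissue (tomato, vine, wheat or barley). Formulated compound applied at 200, 60 and 20 ppm before spore inoculation. Disease scored 3–9 days after inoculation, depending on the pathogen, as percent inhibition of disease development versus untreated controls. Values are the mean across replicates.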

Pythium dissimile = assay: Fungicidal activity against Pythium dissimile assessed as inhibition of mycelia growth at 2 ppm; format: functional, organism-based
Procedure, shortened: (§5)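 Mycelial growth test in 96-well plates: compound incorporated into artificial growth medium at 2 ppm, two replicates per rate. Each well scored 99 for complete, 55 for partial or 0 for no inhibition. Values are the mean across replicates; azoxystrobin and prochloraz used as positive controls.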

Fusarium graminearum = assay: Fungicidal activity against Fusarium graminearum assessed as inhibition of mycelia growth at 2 ppm; format: functional, organism-based; procedure, shortened: as §5
Lolium perenne = assay: Herbicidal activity against Lolium perenne (perennial ryegrass) assessed as growth inhibition at 1 kg/ha preemergence treatment by glasshouse test; format: functional; details: pre-emergence, read-out: GI; procedure, shortened: as §1
Amaranthus retroflexus [7] = assay: Herbicidal activity against Amaranthus retroflexus assessed as growth inhibition at 1 kg/ha preemergence treatment by glasshouse test; format: functional; details: pre-emergence, read-out: GI; procedure, shortened: as §1
Alternaria solani [8] = assay: Fungicidal activity against Alternaria solani assessed as inhibition of disease development in compound treated leaf pieces at 20 ppm relative to untreated control (tomato-preventative); format: functional; procedure, shortened: as §4
Brassica napus [9] = assay: Herbicidal activity against Brassica napus (oilseed rape) at 1.5 kg/ha preemergence treatment measured after 10 days by glasshouse test; format: functional; details: pre-emergence, 240 h; procedure, shortened: as §2
Puccinia triticina [10] = assay: Fungicidal activity against Puccinia triticina assessed as inhibition of disease development in compound treated leaf pieces at 60 ppm relative to untreated control (wheat-curative); format: functional; procedure, shortened: as §3
Phytophthora infestans [11] = assay: Fungicidal activity against Phytophthora infestans assessed as inhibition of disease development in compound treated leaf pieces at 60 ppm relative to untreated control (tomato-preventative); format: functional; procedure, shortened: as §4
Alternaria solani [12] = assay: Fungicidal activity against Alternaria solani assessed as inhibition of disease development in compound treated leaf pieces at 200 ppm relative to untreated control (tomato-preventative); format: functional; procedure, shortened: as §4
Digitaria sanguinalis [13] = assay: Herbicidal activity against Digitaria sanguinalis (hairy crabgrass) assessed as growth inhibition at 1 kg/ha postemergence treatment by glasshouse test; format: functional; details: post-emergence, read-out: GI; procedure, shortened: as §1
Alternaria solani [14] = assay: Fungicidal activity against Alternaria solani assessed as inhibition of disease development in compound treated leaf pieces at 60 ppm relative to untreated control (tomato-preventative); format: functional; procedure, shortened: as §4
Aphididae = assay: Insecticidal activity against Aphididae (aphids) assessed as mortality at 1000 ppm by leaf-disk assay; format: functional, organism-based
Procedure, shortened: (§6)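 Leaf-disk assay at 1000 ppm, three replicates. Plates kept 5–9 days in controlled-environment cabinets. Mortality judged against untreated wells: 99 for significant mortality, 0 otherwise. Values are the mean of three; thiamethoxam and indoxacarb used as positive controls.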

Plasmopara viticola [15] = assay: Fungicidal activity against Plasmopara viticola assessed as inhibition of disease development in compound treated leaf pieces at 200 ppm relative to untreated control (grapevine-preventative); format: functional; procedure, shortened: as §4
[16] = tested on: Blumeria graminis f. sp. tritici; assay: Fungicidal activity against Blumeria graminis f. sp. tritici assessed as inhibition of disease development in compound treated leaf pieces at 200 ppm relative to untreated control (wheat-preventative); format: functional
Digitaria sanguinalis [17] = assay: Herbicidal activity against Digitaria sanguinalis (hairy crabgrass) assessed as growth inhibition at 1 kg/ha preemergence treatment by glasshouse test; format: functional; details: pre-emergence, read-out: GI; procedure, shortened: as §1
Zymoseptoria tritici = assay: Fungicidal activity against Zymoseptoria tritici assessed as inhibition of mycelia growth at 100 ppm; format: functional, organism-based
Uromyces viciae-fabae = assay: Fungicidal activity against Uromyces viciae-fabae assessed as inhibition of mycelia growth at 100 ppm; format: functional, organism-based
Procedure, shortened: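 Leaf-piece assay on bean at 100 ppm, with compound applied before spore inoculation and two replicates. Each well scored 99 for complete inhibition, 55 for partial and 0 for none; value is the mean score across replicates.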

Parastagonospora nodorum = assay: Fungicidal activity against Phaeosphaeria nodorum assessed as inhibition of disease development in compound treated leaf pieces at 60 ppm relative to untreated control (wheat preventative); format: functional; procedure, shortened: as §4
Phytophthora infestans [18] = assay: Fungicidal activity against Phytophthora infestans assessed as inhibition of disease development in compound treated leaf pieces at 20 ppm relative to untreated control (tomato-preventative); format: functional; procedure, shortened: as §4
Plasmopara viticola [19] = assay: Fungicidal activity against Plasmopara viticola assessed as inhibition of disease development in compound treated leaf pieces at 60 ppm relative to untreated control (grapevine-preventative); format: functional; procedure, shortened: as §4
Echinochloa crus-galli [20] = assay: Herbicidal activity against Echinochloa crus-galli (barnyard grass) at 1.5 kg/ha postemergence treatment measured after 10 days by glasshouse test; format: functional; details: post-emergence, 240 h; procedure, shortened: as §2
Alternaria solani [21] = assay: Fungicidal activity against Alternaria solani assessed as inhibition of mycelia growth at 2 ppm; format: functional, organism-based; procedure, shortened: as §5
Stellaria media [22] = assay: Herbicidal activity against Stellaria media assessed as growth inhibition at 1 kg/ha postemergence treatment by glasshouse test; format: functional; details: post-emergence, read-out: GI; procedure, shortened: as §1
Heliothis virescens = assay: Insecticidal activity against Lepidoptera Heliothis virescens (tobacco budworm) assessed as mortality at 1000 ppm by leaf-disk assay; format: functional, organism-based; procedure, shortened: as §6
Puccinia triticina [23] = assay: Fungicidal activity against Puccinia triticina assessed as inhibition of disease development in compound treated leaf pieces at 20 ppm relative to untreated control (wheat-curative); format: functional; procedure, shortened: as §3
Brassica napus [24] = assay: Herbicidal activity against Brassica napus (oilseed rape) at 1.5 kg/ha postemergence treatment measured after 10 days by glasshouse test; format: functional; details: post-emergence, 240 h; procedure, shortened: as §2
Puccinia triticina [25] = assay: Fungicidal activity against Puccinia triticina assessed as inhibition of disease development in compound treated leaf pieces at 60 ppm relative to untreated control (wheat-preventative); format: functional; procedure, shortened: as §4

Work on CC(C)Nc1nc(Cl)nc(NCc2ccc(F)cc2)n1 yielded an inhibition of growth at 1000 g/ha (Amaranthus retroflexus [1]) of 100%, an inhibition at 1500 g/ha (Echinochloa crus-galli [2]) of 2.1% and an inhibition of growth at 1000 g/ha (Stellaria media [3]) of 90%. The inhibition of growth at 10 ppm (Arabidopsis thaliana) was 99%, the inhibition at 200 ppm (Puccinia triticina [4]) was 100% and the inhibition at 60 ppm [5] was 20%. For the same molecule, the inhibition at 20 ppm (Puccinia triticina [6]) was 0%, the inhibition (Pythium dissimile) was “inactive” and the inhibition (Fusarium graminearum) was “inactive”. It also gave an inhibition of growth at 1000 g/ha (Lolium perenne) of 30%, an inhibition of growth at 1000 g/ha (Amaranthus retroflexus [7]) of 100% and an inhibition at 20 ppm (Alternaria solani [8]) of 0%. It also gave an inhibition at 1500 g/ha (Brassica napus [9]) of 100%, an inhibition at 60 ppm (Puccinia triticina [10]) of 100% and an inhibition at 60 ppm (Phytophthora infestans [11]) of 0%. The inhibition at 200 ppm (Alternaria solani [12]) was 0%, the inhibition of growth at 1000 g/ha (Digitaria sanguinalis [13]) was 0% and the inhibition at 60 ppm (Alternaria solani [14]) was 0%. For the same molecule, the mortality (Aphididae) was “inactive”, the inhibition at 200 ppm (Plasmopara viticola [15]) was 50% and the inhibition at 200 ppm [16] was 70%. For the same molecule, the inhibition of growth at 1000 g/ha (Digitaria sanguinalis [17]) was 70%, the inhibition (Zymoseptoria tritici) was “Active” and the inhibition (Uromyces viciae-fabae) was “Active”. It also gave an inhibition at 60 ppm (Parastagonospora nodorum) of 20%, an inhibition at 20 ppm (Phytophthora infestans [18]) of 0% and an inhibition at 60 ppm (Plasmopara viticola [19]) of 20%. For the same molecule, the inhibition at 1500 g/ha (Echinochloa crus-galli [20]) was 75.7%, the inhibition (Alternaria solani [21]) was “inactive” and the inhibition of growth at 1000 g/ha (Stellaria media [22]) was 90%. For the same molecule, the mortality (Heliothis virescens) was “inactive”, the inhibition at 20 ppm (Puccinia triticina [23]) was 20% and the inhibition at 1500 g/ha (Brassica napus [24]) was 100%. It also gave an inhibition at 60 ppm (Puccinia triticina [25]) of 20%.
